Where “and” joins values, the source holds several entries; their conditions need not be identical. Equal values may be shown once. Read-outs that look alike come from different tables or passages of the source.
Legend:
[1] = system: MDCK cells; assay type: in vitro ADME, canine
Method in brief: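 MDCK monolayers on nitrocellulose Millicell filters, 5–7 d after plating (1.8–2.0×10^6 cells/well at confluence). Both sides washed with PBS pH 7.4. Chloramine-T-iodinated EGF tracer added to one side at 4°C, then held at 4, 15 or 37°C, with [14C]inulin (50,000 cpm) as leak marker. In a second format, tracer was bound basally 2.5 h at 4°C, washed, and moved to 37°C. Triplicate wells, mean ± SD.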

[2] = molecular target: T1, EGF receptor on MDCK cells (Canis lupus familiaris, UniProt A0A8I3RYJ5); assay type: cell-based, canine
Method in brief: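 MDCK monolayers on 0.45-µm nitrocellulose filter chambers, used 5–7 d after plating. Hepes buffer pH 7.4. 50,000 cpm (0.137 ng) chloramine-T-iodinated EGF plus 50,000 cpm [14C]inulin leakage marker added apically or basally. Opposite side sampled every 30 min with buffer replacement. Cumulative counts expressed as % of tracer added. Antibody 1:100 preincubated basally 60 min at 37°C, sampled over 4.5 h. Triplicate wells.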

[3] = Diffusion across nitrocellulose filter of empty chambers; assay type: in vitro ADME; conditions: empty chamber, nitrocellulose filter without cells; 2 h; ~50,000 cpm tracer
[4] = molecular target: T1, EGF receptor on MDCK cells; assay type: binding, canine; conditions: for EGF bound, % of the total tracer added: 4 C, 50,000 cpm [125I]EGF
Method in brief: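 Confluent MDCK filter monolayers (1.8–2.0×10^6 cells/well) washed three times with cold PBS. Hepes buffer (50 mM Hepes, 1% BSA, pH 7.4) added both sides. 50,000 cpm [125I]EGF (194 µCi/µg) plus unlabeled EGF 1–200 ng/ml applied to apical or basal side. Incubated 6 h at 4°C, then washed. Filters excised and gamma-counted. Scatchard analysis.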

[5] = system: insulin receptors on MDCK cells; assay: [125I]insulin binding to basal or apical surface of MDCK cells; design: species or system canine; conditions: Hepes buffer, 15 C

| Substance | Transport of EGF basal-to-apical at 4 C (in words) ([1]; 4 C versus 37 C, mean of triplicate wells) | Transport of EGF basal-to-apical at 15 C (in words) ([1]; 15 C versus 37 C, mean of triplicate wells) | Transport in the apical-to-basal direction (in words) ([1]; MDCK monolayer) | Time to appearance of EGF at the apical surface after warming ([1]; pre-bound tracer on basal surface, warmed from 4 C to 37 C) [min] | Effect of unlabeled EGF on transport of tracer EGF, basal-to-apical ([2]; 0.85 nM (5 ng/ml) unlabeled EGF) | Effect of unlabeled EGF on transcytosis of labeled EGF, apical-to-basal ([2]; 110 nM cold EGF) | Effect of unlabeled EGF on transcytosis of labeled EGF, basal-to-apical ([2]; 110 nM unlabeled EGF) | Diffusion across the membrane, % of the total added [3] [%] | EGF bound, % of the total tracer added ([4]; apical surface of MDCK cells) | EGF bound, % of the total tracer added ([4]; basal surface of MDCK cells, binding maximal within 4 h) | Concentration of cold EGF that inhibited binding by 50% ([4]; basal surface of MDCK cells, 6 h at 4 C, competition with [125I]EGF) [ng/mL] | Transport in either direction (in words) ([1]; MDCK monolayer, basal-to-apical and apical-to-basal) | Binding of insulin [5] |
| --- | --- | --- | --- | --- | --- | --- | --- | --- | --- | --- | --- | --- | --- |
| epidermal growth factor [EGF] | even further decreased | markedly decreased | No transport | ≤ 15 | substantial de- crease | no effect | completely inhibited | 22 | < 1% and 0.8% | 6.5% and ~ 6% | 5 | – | – |
| insulin | – | – | – | – | – | – | – | – | – | – | – | not observed | failed to detect binding |

— PMC2114648 (The Journal of Cell Biology, 1987)
